# Laboratory results: ChEMBL document CHEMBL1121465 (J Med Chem, 1980)
# pKi: −log10 of the molar value.
# Key:
# Mus musculus [1] = organism: Mus musculus; assay: Effective dose which decreases the 50% of the lethality induced by bicuculline in mice; type: functional
# Procedure, shortened: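 Mice given ip serial doses 30 min before iv bicuculline at 0.9 mg/kg, 10 animals per drug per dose per experiment. ED50, the dose protecting half the mice from lethality, derived by log-probit plot.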
# [2] = molecular target: GABA-A receptor; anion channel; assay: Displacement of [3H]gamma-amino butyric acid from Gamma-aminobutyric acid (GABA-A) receptor of human cerebellar cortex preparation
# Mus musculus [3] = organism: Mus musculus; assay: Effective dose which decreases the 50% of the convulsions induced by bicuculline in mice; type: functional
# Mus musculus [4] = assay: Lethal dose which causes death in 50% of the mice within 48 hr of ip administration; type: functional
# Procedure, shortened: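 Male albino CD1 mice (18–22 g) dosed intraperitoneally, then returned to home cages, 10 per cage. Deaths per dose were counted at 48 h. LD50 was estimated on log-probit paper.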
# [5] = molecular target: GABA-A receptor; anion channel; assay: Displacement of [3H]gamma-amino butyric acid from Gamma-aminobutyric acid (GABA-A) receptor of rat brain
structure (smiles),measurement,setting,value
O=C([O-])CCC/N=C(\c1ccc(Cl)cc1)c1cc(F)ccc1O.[Na+],ED50,Mus musculus [1],70 mg/kg
same,pKi,[2],6.17
same,ED50,Mus musculus [3],15 mg/kg
same,LD50,Mus musculus [4],420 mg/kg
same,pKi,[5],6.23
NCc1cc(=O)[nH]o1 [MUSCIMOL],ED50,Mus musculus [1],> 2 mg/kg
same,pKi,[2],7.96
same,ED50,Mus musculus [3],0.25 mg/kg
same,LD50,Mus musculus [4],17 mg/kg
same,pKi,[5],8.40
O=C1NC(=O)C(c2ccccc2)(c2ccccc2)N1 [PHENYTOIN],ED50,Mus musculus [1],50 mg/kg
same,LD50,Mus musculus [4],250 mg/kg
same,pKi,[5],< 4.00
NC(=O)CCC/N=C(\c1ccc(Cl)cc1)c1cc(F)ccc1O [PROGABIDE],ED50,Mus musculus [1],65 mg/kg
same,pKi,[2],4.40
same,ED50,Mus musculus [3],20 mg/kg
same,LD50,Mus musculus [4],900 mg/kg
same,pKi,[5],4.85
CCCC(CCC)C(=O)[O-].[Na+] [VALPROATE SODIUM],ED50,Mus musculus [1],130 mg/kg
same,pKi,[2],< 4.00
same,ED50,Mus musculus [3],33 mg/kg
same,LD50,Mus musculus [4],1000 mg/kg
same,pKi,[5],< 4.00
